Measured values taken from ChEMBL document CHEMBL1128461, “Synthesis, X-ray crystallography, and pharmacokinetics of novel azomethine prodrugs of (R)-alpha-methylhistamine: highly potent and selective histamine H3 receptor agonists” (J Med Chem, 1995).

Columns and labels:
[1] = Conversion rate by hydrolysis of compound […] after 2 hr at a pH of 1.0; type: ADME, cell-free; conditions: pH 1; read-out: Conversion rate
Summary of the method: (§1)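 Prodrug from a 10 mM DMSO stock, diluted to 4 μM final in 0.4 N HClO4 and held at room temperature. Aliquots were taken at intervals. Free 1 was measured by RIA: p-benzoquinone derivatization for 30 min, then rabbit antiserum and 125I tracer. Hydrolysis % is the measured 1 as a percent of the level for complete hydrolysis.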

[2] = Conversion rate by hydrolysis of compound in plasma after 4 hr at a pH of 7.4; type: ADME, cell-free; conditions: pH 7.4, read-out: Conversion rate
[3] = Conversion rate by hydrolysis of compound in plasma after 6 hr.; type: ADME, cell-free; conditions: read-out: Conversion rate
Summary of the method: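 Male Swiss mice (20–25 g) were given 24 μmol/kg prodrug orally in 1% methyl cellulose and decapitated at 0.5, 1, 3 or 6 h. Plasma HClO4 extracts were assayed by RIA for free 1, with total 1 measured after heating at 95 °C for 30 min. Value is AUCplasma(1)/[AUCplasma(1)+AUCplasma(prodrug)].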

[4] = Concentration of compound in Central nervous system; Not detectable; type: ADME, tissue-based
[5] = Conversion rate by hydrolysis of compound […] after 2 hr at a pH of 1.0; Not detectable; type: ADME, cell-free; conditions: pH 1, 2 h; summary of the method: as §1
[6] = Conversion rate by hydrolysis of compound in plasma after 4 hr at a pH of 7.4; Not detectable; type: ADME, cell-free; conditions: pH 7.4, 4 h
[7] = Plasma concentration (AUC) was determined; Not detectable; type: ADME, cell-free
[8] = Conversion rate by hydrolysis of compound in plasma after 6 h; Not detectable; type: ADME, cell-free

C[C@H](Cc1c[nH]cn1)/N=C(\c1ccccc1)c1cc(F)ccc1O
metabolised at 2 h [1]: 30% | metabolised at 4 h [2]: 15.4% | metabolised at 6 h [3]: 24%

C[C@H](Cc1c[nH]cn1)/N=C(/c1cc(F)ccc1O)c1cccc2ccccc12
metabolised at 2 h [1]: 0.2% | metabolised at 4 h [2]: 1.3% | concentration in CNS [4]: Not detectable | metabolised at 6 h [3]: 11%

C[C@H](Cc1c[nH]cn1)N=C(c1ccccc1O)c1ccccc1O
Conversion rate [5]: Not detectable | concentration in CNS [4]: Not detectable | Conversion rate [6]: Not detectable

COc1ccc(/C(=N/[C@H](C)Cc2c[nH]cn2)c2ccccc2)c(O)c1
AUC [7]: Not detectable | metabolised at 2 h [1]: 3% | metabolised at 4 h [2]: 6% | concentration in CNS [4]: Not detectable

Cc1cc(O)c(/C(=N/[C@H](C)Cc2c[nH]cn2)c2ccccc2)cc1Cl
metabolised at 2 h [1]: 5.6% | metabolised at 4 h [2]: 2.8% | concentration in CNS [4]: Not detectable | metabolised at 6 h [3]: 41%

C[C@H](Cc1c[nH]cn1)/N=C(\c1ccc(F)cc1)c1ccccc1O
metabolised at 2 h [1]: 20.1% | metabolised at 6 h [3]: 26%

C[C@@H]1Cc2[nH]cnc2C(c2ccccc2O)N1 (some centres undefined)
AUC [7]: Not detectable | metabolised at 2 h [1]: 0.2% | concentration in CNS [4]: Not detectable | Conversion rate [8]: Not detectable

C[C@H](Cc1c[nH]cn1)/N=C(\c1ccc(F)cc1)c1cc(F)ccc1O
metabolised at 2 h [1]: 63.8% | metabolised at 4 h [2]: 33.8% | metabolised at 6 h [3]: 45%

C[C@H](Cc1c[nH]cn1)/N=C(\c1ccc(Cl)cc1)c1ccccc1O
metabolised at 2 h [1]: 18.3% | metabolised at 6 h [3]: 28%

C[C@H](Cc1c[nH]cn1)/N=C(\c1ccccc1)c1ccccc1O
metabolised at 2 h [1]: 14.1% | concentration in CNS [4]: Not detectable | metabolised at 6 h [3]: 14%

C[C@H](Cc1c[nH]cn1)/N=C(\c1ccc(Cl)cc1)c1cc(F)ccc1O
metabolised at 2 h [1]: 62% | metabolised at 4 h [2]: 15.2% | metabolised at 6 h [3]: 42%

C[C@H](Cc1c[nH]cn1)/N=C(\c1ccccc1)c1cc(Br)ccc1O
metabolised at 2 h [1]: 34.6% | metabolised at 4 h [2]: 16.6% | metabolised at 6 h [3]: 31%

Cc1ccc(O)c(/C(=N/[C@H](C)Cc2c[nH]cn2)c2ccccc2)c1
metabolised at 2 h [1]: 11.9% | concentration in CNS [4]: Not detectable | metabolised at 6 h [3]: 29%

C[C@H](Cc1c[nH]cn1)/N=C(\c1ccccc1)c1cc(F)cc(Cl)c1O
metabolised at 2 h [1]: 79.3% | metabolised at 4 h [2]: 19.6% | metabolised at 6 h [3]: 28%

C[C@H](Cc1c[nH]cn1)/N=C(\c1ccc(F)cc1)c1cc(Cl)ccc1O
metabolised at 2 h [1]: 67.1% | metabolised at 4 h [2]: 26% | metabolised at 6 h [3]: 40%

C[C@H](Cc1c[nH]cn1)/N=C(\c1ccccc1)c1cc(Cl)ccc1O
metabolised at 2 h [1]: 46.9% | metabolised at 4 h [2]: 23.2% | concentration in CNS [4]: Not detectable | metabolised at 6 h [3]: 33%

C[C@H](Cc1c[nH]cn1)/N=C(\c1ccc(Cl)cc1)c1cc(Cl)ccc1O
metabolised at 2 h [1]: 62.7% | metabolised at 4 h [2]: 16.2% | metabolised at 6 h [3]: 58%
